# Assay results from ChEMBL document CHEMBL1122781, “[(Aminomethyl)aryloxy]acetic acid esters. A new class of high-ceiling diuretics. 1. Effects of nitrogen and aromatic nuclear substitution” (J Med Chem, 1984).
# How the values were obtained:
# [1] = tested on: Canis familiaris; experiment: Diuretic activity was evaluated by measuring amount of K+ during 0-6 hr in urine of normotensive saline loaded dogs at 10.0mg/kg, po; assay type: ADME, organism-based, Canis lupus familiaris; conditions: dog, in vivo, 10 mg/kg
# Outline: (§1)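 Conscious female dogs, each given one oral dose per experiment. Urine and heparinized venous plasma were taken at each collection time. Urine was centrifuged and chilled, and plasma was separated within 30 min. Both were assayed for Na+, K+, Cl−, urate and glucose. Results are mean excretion in mequiv kg−1 (6 h)−1, with at least two dogs per dose.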
# [2] = tested on: Rattus norvegicus; experiment: Diuretic activity was evaluated by measuring amount of Cl- during 0-6 hr in urine of normotensive saline loaded rats at 3.0mg/kg, po; assay type: ADME, organism-based; conditions: in vivo, 3 mg/kg
# Outline: (§2)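 Male Sprague–Dawley rats (275–375 g), fed and watered ad libitum before testing but not during it, eight per group. Compound in 0.2% methylcellulose/water given orally at 2 mL/kg, immediately followed by a 0.9% saline load equal to 5% of body weight. Rats were kept in individual metabolism cages. Urine was sampled at 2, 6 and 24 h for volume, Na+, K+, Cl−, uric acid and osmolality.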
# [3] = tested on: Rattus norvegicus; experiment: Percent change of arterial blood pressure in spontaneously hypertensive rats at the dose of 1 mg/kg (p.o.) after […] (control BP(mm Hg)=215); assay type: functional; conditions: route oral
# [4] = tested on: Canis familiaris; experiment: Diuretic activity was evaluated by measuring amount of Cl- during 0-6 h in urine of normotensive saline loaded dogs at 3.0 mg/kg, po; assay type: ADME, organism-based, Canis lupus familiaris; set-up: dose 3 mg/kg, route oral; conditions: dog, in vivo; outline: as §1
# [5] = tested on: Rattus norvegicus; experiment: Percent change of arterial blood pressure in spontaneously hypertensive rats at the dose of 3 mg/kg (p.o.) after […] (control BP(mm Hg)=221); assay type: functional; conditions: route oral
# [6] = tested on: Canis familiaris; experiment: Diuretic activity was evaluated by measuring amount of Cl- during 0-6 hr in urine of normotensive saline loaded dogs at 0.03mg/kg, po; assay type: ADME, organism-based, Canis lupus familiaris; conditions: dog, in vivo; outline: as §1
# [7] = tested on: Rattus norvegicus; experiment: Percent change of arterial blood pressure in spontaneously hypertensive rats at the dose of 1 mg/kg (p.o.) after 6 hr (control BP(mm Hg)=215); assay type: functional; conditions: route oral
# [8] = tested on: Rattus norvegicus; experiment: Diuretic activity was evaluated by measuring amount of Na+ during 0-6 h in urine of normotensive saline loaded rats at 0.3 mg/kg, po; assay type: ADME, organism-based; set-up: dose 0.3 mg/kg, route oral; conditions: in vivo
# Outline: (§3)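 Male normotensive Sprague–Dawley rats (275–375 g), eight per group. Test compound or vehicle (0.2% methylcellulose in water, 2 mL/kg) is given by mouth, followed at once by a 0.9% saline load equal to 5% of body weight. Rats are housed in metabolism cages without food or water. Urine is collected at 2, 6 and 24 h and assayed for Na+, K+, Cl−, uric acid and osmolality.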
# [9] = Diuretic activity was evaluated by measuring amount of Na+ during 0-6 hr in urine of normotensive […] monkey at 30mg/kg, po; assay type: ADME, organism-based; conditions: simiiformes, in vivo
# Outline: (§4)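 Male and female cynomolgus monkeys, fasted 16–18 h with water until dosing, six per dose. Compound or vehicle is given through a nasogastric tube, then a 50 mL/kg water load. No food or water for 6 h in metabolism cages. Urine is collected at 0–1, 1–2, 2–4 and 4–6 h and analyzed for electrolytes, uric acid and glucose.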
# [10] = tested on: Rattus norvegicus; experiment: Percent change of arterial blood pressure in spontaneously hypertensive rats at the dose of 10 mg/kg (p.o.) after 24 hr (control BP(mm Hg)=219); assay type: functional; conditions: route oral
# [11] = tested on: Rattus norvegicus; experiment: Percent change of arterial blood pressure in spontaneously hypertensive rats at the dose of 1 mg/kg (p.o.) after 24 hr (control BP(mm Hg)=215); assay type: functional; conditions: route oral
# [12] = tested on: Rattus norvegicus; experiment: Oral dose necessary to produce an excretion of 2 mequiv of Na+/kg in the rat urine in the 4-h period after peroral administration; assay type: ADME, organism-based; conditions: in vivo
# [13] = tested on: Canis familiaris; experiment: Diuretic activity was evaluated by measuring amount of Na+ during 0-6 h in urine of normotensive saline loaded dogs at 0.3 mg/kg, po; assay type: ADME, organism-based, Canis lupus familiaris; set-up: dose 0.3 mg/kg, route oral; conditions: dog, in vivo
# Outline: (§5)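 Conscious dogs, each given a single oral dose per experiment, with at least two dogs per dose. Urine volume is measured; aliquots are centrifuged and chilled. Heparinized venous blood (4 mL) is drawn at each urine collection. Urine and plasma are analyzed for Na+, K+, Cl−, urate and glucose. Result is mean Na+ excretion in mequiv kg−1 (6 h)−1.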
# [14] = tested on: Canis familiaris; experiment: Diuretic activity was evaluated by measuring amount of Cl- during 0-6 h in urine of normotensive saline loaded dogs at 0.3mg/kg, po; assay type: ADME, organism-based, Canis lupus familiaris; conditions: dog, in vivo; outline: as §1
# [15] = tested on: Rattus norvegicus; experiment: Diuretic activity was evaluated by measuring amount of K+ during 0-6 h in urine of normotensive saline loaded rats at 100.0 mg/kg, po; assay type: ADME, organism-based; set-up: dose 100 mg/kg, route oral; conditions: in vivo; outline: as §2
# [16] = Diuretic activity was evaluated by measuring amount of Na+ during 0-6 hr in urine of […] monkey at 3mg/kg, po; assay type: ADME, organism-based; conditions: simiiformes, in vivo; outline: as §4
# [17] = tested on: Rattus norvegicus; experiment: Diuretic activity was evaluated by measuring amount of K+ during 0-6 hr in urine of normotensive saline loaded rats at 30.0mg/kg, po; assay type: ADME, organism-based; conditions: in vivo, 30 mg/kg; outline: as §3
# [18] = tested on: Rattus norvegicus; experiment: Diuretic activity was evaluated by measuring amount of Na+ during 0-6 h in urine of normotensive saline loaded rats at 3.0 mg/kg, po; assay type: ADME, organism-based; set-up: dose 3 mg/kg, route oral; conditions: in vivo; outline: as §3
# [19] = tested on: Rattus norvegicus; experiment: Diuretic activity was evaluated by measuring amount of Cl- during 0-6 hr in urine of normotensive saline loaded rats at 0.1 mg/kg, po; assay type: ADME, organism-based; set-up: dose 0.1 mg/kg, route oral; conditions: in vivo; outline: as §2
# [20] = tested on: Rattus norvegicus; experiment: Diuretic activity was evaluated by measuring amount of K+ during 0-6 hr in urine of normotensive saline loaded rats at 0.3mg/kg, po; assay type: ADME, organism-based; conditions: in vivo; outline: as §2
# [21] = tested on: Rattus norvegicus; experiment: Diuretic activity was evaluated by measuring amount of Cl- during 0-6 h in urine of normotensive saline loaded rats at 30.0 mg/kg, po; assay type: ADME, organism-based; set-up: dose 30 mg/kg, route oral; conditions: in vivo; outline: as §2
# [22] = Diuretic activity was evaluated by measuring amount of Cl- during 0-6 h in urine of […] monkey at 30 mg/kg, po; assay type: ADME, organism-based; set-up: dose 30 mg/kg, route oral; conditions: simiiformes, in vivo
# Outline: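 Male and female cynomolgus monkeys, fasted 16–18 h with water until dosing, six per dose. Compound or vehicle was given by pediatric nasogastric tube, followed at once by a 50 mL/kg water load. Monkeys were kept in metabolism cages without food or water for 6 h. Urine was collected at 0–1, 1–2, 2–4 and 4–6 h, and volume, electrolytes, uric acid and glucose were measured.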
# [23] = tested on: Canis familiaris; experiment: Diuretic activity was evaluated by measuring amount of Na+ during 0-6 h in urine of normotensive saline loaded dogs at 10.0mg/kg, po; assay type: ADME, organism-based, Canis lupus familiaris; conditions: dog, in vivo, 10 mg/kg; outline: as §5
# [24] = tested on: Rattus norvegicus; experiment: Diuretic activity was evaluated by measuring amount of Na+ during 0-6 hr in urine of normotensive saline loaded rats at 1.0mg/kg, po; assay type: ADME, organism-based; conditions: in vivo, 1 mg/kg; outline: as §3
# [25] = tested on: Canis familiaris; experiment: Diuretic activity was evaluated by measuring amount of Cl- during 0-6 hr in urine of normotensive saline loaded dogs at 0.1 mg/kg, po; assay type: ADME, organism-based, Canis lupus familiaris; set-up: dose 0.1 mg/kg, route oral; conditions: dog, in vivo; outline: as §1
# [26] = tested on: Canis familiaris; experiment: Diuretic activity was evaluated by measuring amount of K+ during 0-6 hr in urine of normotensive saline loaded dogs at 3.0mg/kg, po; assay type: ADME, organism-based, Canis lupus familiaris; conditions: dog, in vivo, 3 mg/kg; outline: as §1
# [27] = tested on: Rattus norvegicus; experiment: Percent change of arterial blood pressure in spontaneously hypertensive rats at the dose of 10 mg/kg (p.o.) after […] (control BP(mm Hg)=219); assay type: functional; conditions: route oral
# [28] = tested on: Rattus norvegicus; experiment: Diuretic activity was evaluated by measuring amount of Na+ during 0-6 hr in urine of normotensive saline loaded rats at 30.0mg/kg, po; assay type: ADME, organism-based; conditions: in vivo, 30 mg/kg; outline: as §3
# [29] = tested on: Rattus norvegicus; experiment: Percent change of arterial blood pressure in spontaneously hypertensive rats at the dose of 3 mg/kg (p.o.) after 24 hr (control BP(mm Hg)=221); assay type: functional; conditions: route oral
structure (smiles),measurement,setting,value
CCOC(=O)COc1ccc(C(=O)c2ccc(O)c(CN)c2)c(Cl)c1Cl.Cl,Diuretic activity,[1],1.7 m equiv kg-1
same,Diuretic activity,[2],16.3 m equiv kg-1
same,Change,[3],-17%
same,Diuretic activity,[4],7.9 m equiv kg-1
same,Change,[5],-22%
same,Diuretic activity,[6],0.5 m equiv kg-1
same,Change,[7],-11%
same,Diuretic activity,[8],9.6 m equiv kg-1
same,Diuretic activity,[9],6.4 m equiv kg-1
same,Change,[10],-19%
same,Change,[11],-6%
same,ED2,[12],3 mg/kg
same,Diuretic activity,[13],2.7 m equiv kg-1
same,Diuretic activity,[14],3 m equiv kg-1
same,Diuretic activity,[15],3.6 m equiv kg-1
same,Diuretic activity,[16],5.3 m equiv kg-1
same,Diuretic activity,[17],3.8 m equiv kg-1
same,Diuretic activity,[18],13.9 m equiv kg-1
same,Diuretic activity,[19],8.1 m equiv kg-1
same,Diuretic activity,[20],2.7 m equiv kg-1
same,Diuretic activity,[21],17.4 m equiv kg-1
same,Diuretic activity,[22],6.9 m equiv kg-1
same,Diuretic activity,[23],6.3 m equiv kg-1
same,Diuretic activity,[24],12.8 m equiv kg-1
same,Diuretic activity,[25],1 m equiv kg-1
same,Diuretic activity,[26],1.8 m equiv kg-1
same,Change,[27],-31%
same,Diuretic activity,[28],14.8 m equiv kg-1
same,Change,[29],-14%
